Assay results as given in ChEMBL document CHEMBL1125273, “Synthesis and biological evaluation of quinocarcin derivatives: thioalkyl-substituted quinones and hydroquinones” (J Med Chem, 1991).
In brackets after ≈: the same amount, converted by molar mass.

How the values were obtained:
[1] = Antitumor activity in vivo in CD2F1 mice measured in terms of percent increase in lifespan calculated at a dose of 200 mg/kg intraperitoneally on day one.; type: functional; details: Mus musculus, ip, route intraperitoneal
Outline: (§1)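 P388 lymphocytic leukemia cells (1×10^6) were implanted ip into CD2F1 mice (about 22 g), five mice per group. Drug was given ip from the day after implantation, either once (day 1) or daily on days 1–5. ILS = (T/C − 1) × 100, where T and C are the median survival times of treated and control mice.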

[2] = system: HeLa; assay: In vitro concentration required to inhibit the growth of HeLa S3 cells by 50%; type: functional, cell-based; details: Homo sapiens
Outline: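 HeLa S3 cells (5 × 10⁴) seeded in Eagle's MEM with 10% FBS and 0.06 mg/mL kanamycin; graded drug concentrations, diluted in growth medium, added 24 h after seeding. Incubated 72 h at 37 °C, humidified 5% CO₂. Monolayers then washed, detached with 0.05% trypsin/0.02% EDTA and counted electronically; IC50 taken as concentration giving 50% growth inhibition.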

[3] = Ratio of the ILS tested compound/quinocarcin was determined for day one in CD2F1 mice.; type: functional, Mus musculus
Outline: (§2)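 CD2F1 mice (5 per group) received 10^6 P388 cells ip. Drug was given ip on day 1 or on days 1–5. ILS was taken as (T/C − 1) × 100 from median survival times, and each compound's ILS was divided by the ILS of quinocarcin.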

[4] = Antitumor activity in vivo in CD2F1 mice measured in terms of percent increase in lifespan calculated at a dose of 6.25 mg/kg intraperitoneally on day one.; type: functional; details: Mus musculus, ip, route intraperitoneal; outline: as §1
[5] = Antitumor activity in vivo in CD2F1 mice measured in terms of percent increase in lifespan calculated at a dose of 3.13 mg/kg intraperitoneally on days 1-5.; type: functional; details: Mus musculus, ip, route intraperitoneal; outline: as §1
[6] = system: Co-3; assay: Ratio of ILS tested compound/quinocarcin against Co-3 tumor cell line implanted subcutaneously in mice and the compound administered intravenously at a dose of 5.58 mg/kg on days 1-5.; type: functional, Homo sapiens; details: route intravenous
[7] = system: Co-3; assay: Ratio of ILS tested compound/quinocarcin against Co-3 tumor cell line implanted subcutaneously in mice and the compound administered intravenously at a dose of 9.18 mg/kg on days 1-5.; type: functional, Homo sapiens; details: route intravenous
[8] = system: CCRF S-180; assay: Ratio of ILS tested compound/quinocarcin against murine sarcoma S-180 tumor cell line implanted subcutaneously in mice and the compound administered intravenously at a dose of 5.85 mg/kg on days 1-5.; type: functional, Mus musculus; details: route intravenous
[9] = system: St-4; assay: Ratio of ILS tested compound/quinocarcin against St-4 tumor cell line implanted subcutaneously in mice and the compound administered intravenously at a dose of 5.58 mg/kg on days 1-5.; type: functional, Homo sapiens; details: route intravenous
[10] = system: St-4; assay: Ratio of ILS tested compound/quinocarcin against St-4 tumor cell line implanted subcutaneously in mice and the compound administered intravenously at a dose of 9.18 mg/kg on days 1-5.; type: functional, Homo sapiens; details: route intravenous
[11] = system: Homo sapiens; assay: Ratio of ILS tested compound/quinocarcin against human mammary carcinoma MX-1 cell line implanted subcutaneously in mice and the compound administered intravenously at a dose of 3.55 mg/kg on days 1-5.; type: functional; details: route intravenous
[12] = system: Homo sapiens; assay: Ratio of ILS tested compound/quinocarcin against human mammary carcinoma MX-1 cell line implanted subcutaneously in mice and the compound administered intravenously at a dose of 5.58 mg/kg on days 1-5.c means number of cured mice.; type: functional; details: route intravenous
[13] = Ratio of the ILS tested compound/quinocarcin was determined in CD2F1 mice on days 1-5.; type: functional, Mus musculus; outline: as §2
[14] = Antitumor activity in vivo in CD2F1 mice measured in terms of percent increase in lifespan calculated at a dose of 12.5 mg/kg intraperitoneally on days 1-5.; type: functional; details: Mus musculus, ip, route intraperitoneal; outline: as §1
[15] = Antitumor activity in vivo in CD2F1 mice measured in terms of percent increase in lifespan calculated at a dose of 25 mg/kg intraperitoneally on day one.; type: functional; details: Mus musculus, ip, route intraperitoneal; outline: as §1
[16] = system: CCRF S-180; assay: Ratio of ILS tested compound/quinocarcin against murine sarcoma S-180 tumor cell line implanted subcutaneously in mice and the compound administered intravenously at a dose of 12.5 mg/kg on days 1-5.; type: functional, Mus musculus; details: route intravenous
[17] = system: Homo sapiens; assay: Ratio of ILS tested compound/quinocarcin against human mammary carcinoma MX-1 cell line implanted subcutaneously in mice and the compound administered intravenously at a dose of 5.96 mg/kg on days 1-5.; type: functional; details: route intravenous
[18] = system: Homo sapiens; assay: Ratio of ILS tested compound/quinocarcin against human mammary carcinoma MX-1 cell line implanted subcutaneously in mice and the compound administered intravenously at a dose of 9.35 mg/kg on days 1-5.; type: functional; details: route intravenous
[19] = Antitumor activity in vivo in CD2F1 mice measured in terms of percent increase in lifespan calculated at a dose of 37.5 mg/kg intraperitoneally on day one.; type: functional; details: Mus musculus, ip, route intraperitoneal; outline: as §1
[20] = Antitumor activity in vivo in CD2F1 mice measured in terms of percent increase in lifespan calculated at a dose of 6.25 mg/kg intraperitoneally on days 1-5.; type: functional; details: Mus musculus, ip, route intraperitoneal; outline: as §1
[21] = Antitumor activity in vivo in CD2F1 mice measured in terms of percent increase in lifespan calculated at a dose of 12.5 mg/kg intraperitoneally on day one.; type: functional; details: Mus musculus, ip, route intraperitoneal; outline: as §1
[22] = system: CCRF S-180; assay: Ratio of ILS tested compound/quinocarcin against murine sarcoma S-180 tumor cell line implanted subcutaneously in mice and the compound administered intravenously at a dose of 4.41 mg/kg on days 1-5.; type: functional, Mus musculus; details: route intravenous
[23] = system: Homo sapiens; assay: Ratio of ILS tested compound/quinocarcin against human mammary carcinoma MX-1 cell line implanted subcutaneously in mice and the compound administered intravenously at a dose of 4.41 mg/kg on days 1-5.; type: functional; details: route intravenous

CCOC(=O)CSc1c(O)c2c(c(O)c1SCC(=O)OCC)[C@H](CO)N1C(C#N)[C@@H]3C[C@@H](C(=O)O)[C@H]([C@@H]1C2)N3C (some centres not stated)
ILS at 200 mg/kg [1]: 37%
IC50 [2]: > 10 µg/mL
R [3]: 0.9

CSC1=C(SC)C(=O)C2=C(C[C@H]3[C@H]4[C@H](C(=O)O)C[C@@H](C5OC[C@@H]2N53)N4C)C1=O (some centres not stated)
ILS at 6.25 mg/kg [4]: 48%
ILS at 3.13 mg/kg [5]: 91%
T/C [6]: 0.43
T/C [7]: 0.21
IC50 [2]: 0.019 µg/mL (≈ 0.045 µM)
T/C [8]: 0.86
T/C [9]: 0.56
T/C [10]: 0.2
T/C [11]: 0.21
T/C [12]: 0.006
R [3]: 1.85
R [13]: 0.88

CC(C)SC1=C(SC(C)C)C(=O)C2=C(C[C@H]3[C@H]4[C@H](C(=O)O)C[C@@H](C(C#N)N3[C@H]2CO)N4C)C1=O (some centres not stated)
ILS at 12.5 mg/kg [14]: 119%
ILS at 25 mg/kg [15]: 65%
IC50 [2]: 0.012 µg/mL (≈ 0.0237 µM)
T/C [16]: 0.37
T/C [17]: 0.83
T/C [18]: 0.22
R [3]: 1.48
R [13]: 1.35

COc1c2c(c(OC)c(SC(C)C)c1SC(C)C)[C@@H]1COC3[C@@H]4C[C@@H](C(=O)O)[C@H]([C@H](C2)N31)N4C (some centres not stated)
ILS at 37.5 mg/kg [19]: 9%
IC50 [2]: 0.05 µg/mL (≈ 0.0983 µM)

CSC1=C(SC)C(=O)C2=C(C[C@H]3[C@H]4[C@H](C(=O)O)C[C@@H](C(C#N)N3[C@H]2CO)N4C)C1=O (some centres not stated)
ILS at 6.25 mg/kg [20]: 71%
ILS at 12.5 mg/kg [21]: 53%
IC50 [2]: 0.13 µg/mL (≈ 0.289 µM)
T/C [22]: 1.06
T/C [23]: 0.67
R [3]: 1.23
R [13]: 0.59
